The record followed here is PubChem BioAssay AID1480 (NMMLSC, 2009).

SMILES strings stand for the structures. This is one part of the list. The source made the active and inactive calls.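 Rule for the calls: active = fluorescence in ABCG2-expressing cells above the plate's control-well mean plus 3 SD (cut at about 15 in these data); inactive = the rest.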

This test in a line: compound autofluorescence in ABCG2-expressing IgMXP3 cells, confirmation, artefact control for ABC transporter inhibitor project, cell-based, 488/530 nm, flow cytometry (AID 1480).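 Note: median cell fluorescence with compound minus that of DMSO-treated control cells.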 Conditions: compound autofluorescence 488/530 nm, at 6.6 µM, active compounds read high. An outline of the steps:
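Test system: drug-resistant ABCG2-expressing IgMXP3 cells, unlabeled with substrate / Medium: assay buffer supplied with a JC-1 mitochondrial potential kit / Probe or stimulus: none, JC-1 pump substrate omitted from wells / Compound dosing: single dose, test compound at 6.6 µM final / Schedule: 10 min compound exposure at 25 °C / Signal: high-throughput flow cytometry, green FL1 channel fluorescence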
With `COc1cccc(NC(=O)c2ccc(Cn3cc([N+](=O)[O-])cn3)o2)c1`, the fluorescence is 9.06 (inactive). As to `Cc1ccc(-n2c(SCC(=O)Nc3ncc(Cl)cc3Cl)nc3ccccc32)cc1`, the fluorescence is -0.59 (inactive). Take `Cc1cccc2cc(CN(Cc3cccs3)C(c3nnnn3C3CCCC3)C(C)C)c(=O)[nH]c12` (stereo not drawn): the fluorescence is -2.04 (inactive). With `COc1ccc(-n2c(C)cc(C(=O)COC(=O)c3cc(OC)c(OC)cc3NC(=O)c3cccs3)c2C)cc1`, the fluorescence is 1.61 (inactive). In the case of `CCOCC(=O)Nc1sc2c(c1C(=O)OCC)CCCC2`, the fluorescence was 3.96 (inactive). `CCOC(=O)c1sc(NC(=O)CSc2nnc(-c3ccco3)o2)c(C(=O)OCC)c1C`: the fluorescence is 2.51 (inactive).

Consider `CCN1/C(=C/c2ccc3ccc(C)cc3[n+]2CC)Sc2ccccc21`, for which the fluorescence was 228 (active).

`COc1ccc(C)cc1NC(=O)C(Sc1ccccc1)c1ccccc1` (stereo not drawn): the fluorescence was -1.74 (inactive). The result for `O=C(Cc1c[nH]c2ccccc12)N/N=C/c1cccc(F)c1` reads -0.24 (inactive). The result for `C/C(=N\Nc1ncc(Cl)cc1Cl)c1ccc(S(=O)(=O)NCc2ccco2)cc1` reads -1.09 (inactive). The result for `Cc1ccc(OCC(O)CN2CCN(CC(O)COc3ccc(C)cc3Cl)CC2)c(Cl)c1` (stereo not drawn) reads 31.2 (active); that for `Cc1c(CCOC(=O)CC23CC4CC(CC(C)(C4)C2)C3)sc[n+]1Cc1ccc([N+](=O)[O-])cc1`, -1.69 (inactive).

As to `C=CCn1c(SCCOc2ccc(OC)cc2)nnc1C(NC(=O)c1ccc(OC)cc1)C(C)C` (stereo not drawn), the fluorescence was 65.8 (active).
